Tests used:
[1] = system: Hepatitis C virus; test: Antiviral activity against Hepatitis C virus isolate Con1 infected in human Huh7.5 cells assessed as decrease in viral RNA replication after 3 days by hRLuc reporter gene assay; format: functional, organism-based, Hepacivirus hominis; conditions: Con1, Huh-7, 72 h
In short: (§1)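 Stable Huh7.5 replicon cell lines, kept in medium with 250 μg/ml G418, seeded at 2e4/well and settled 30 min. Compounds were added in half-log serial dilutions with solvent (compound-free) controls for 3 days at 37°C, then hRLuc activity was read. Fold change is EC50 relative to wild-type Con-1.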

[2] = system: Hepatitis C virus; test: Antiviral activity against Hepatitis C virus genotype 1a H77 infected in human Huh7.5 cells assessed as decrease in viral RNA replication after 3 days by hRLuc reporter gene assay; format: functional, organism-based, Hepacivirus hominis; conditions: genotype 1a H77, Huh-7, 72 h; in short: as §1
[3] = system: Hepatitis C virus; test: Antiviral activity against Hepatitis C virus genotype 2a JFH1 infected in human Huh7.5 cells assessed as decrease in viral RNA replication after 3 days by hRLuc reporter gene assay; format: functional, organism-based, Hepacivirus hominis; conditions: JFH-1, Huh-7, 72 h; in short: as §1
[4] = system: Hepatitis C virus; test: Antiviral activity against Hepatitis C virus isolate Con1 transfected with NS5B polymerase of HCV genotype 2b in human Huh7.5 cells assessed as decrease in viral RNA replication after 3 days by hRLuc reporter gene assay; format: functional, organism-based, Hepacivirus hominis; conditions: Con1, Huh-7, 72 h; in short: as §1
[5] = system: Hepatitis C virus; test: Antiviral activity against Hepatitis C virus isolate Con1 transfected with NS5B polymerase of HCV genotype 3a infected in human Huh7.5 cells assessed as decrease in viral RNA replication after 3 days by hRLuc reporter gene assay; format: functional, organism-based, Hepacivirus hominis; conditions: Con1, Huh-7, 72 h; in short: as §1
[6] = system: Hepatitis C virus; test: Antiviral activity against Hepatitis C virus isolate Con1 transfected with NS5B polymerase of HCV genotype 4a infected in human Huh7.5 cells assessed as decrease in viral RNA replication after 3 days by hRLuc reporter gene assay; format: functional, organism-based, Hepacivirus hominis; conditions: Con1, Huh-7, 72 h; in short: as §1
[7] = system: Hepatitis C virus; test: Antiviral activity against Hepatitis C virus isolate Con1 transfected with NS5B polymerase of HCV genotype 5a infected in human Huh7.5 cells assessed as decrease in viral RNA replication after 3 days by hRLuc reporter gene assay; format: functional, organism-based, Hepacivirus hominis; conditions: Con1, Huh-7, 72 h; in short: as §1
[8] = system: Hepatitis C virus; test: Ratio of EC50 for wild-type Hepatitis C virus isolate Con1 to EC50 for Hepatitis C virus genotype 1a H77 in human Huh7.5 cells by hRLuc reporter gene assay; format: functional, Hepacivirus hominis, Huh-7; in short: as §1
[9] = system: Hepatitis C virus; test: Ratio of EC50 for wild-type Hepatitis C virus isolate Con1 to EC50 for Hepatitis C virus genotype 2a JFH1 in human Huh7.5 cells by hRLuc reporter gene assay; format: functional, Hepacivirus hominis, Huh-7; in short: as §1
[10] = system: Hepatitis C virus; test: Ratio of EC50 for wild-type Hepatitis C virus isolate Con1 to EC50 for Hepatitis C virus isolate Con1 transfected with NS5B polymerase of HCV genotype 2b in human Huh7.5 cells by hRLuc reporter gene assay; format: functional, Hepacivirus hominis, Huh-7; in short: as §1
[11] = system: Hepatitis C virus; test: Ratio of EC50 for wild-type Hepatitis C virus isolate Con1 to EC50 for Hepatitis C virus isolate Con1 transfected with NS5B polymerase of HCV genotype 3a in human Huh7.5 cells by hRLuc reporter gene assay; format: functional, Hepacivirus hominis, Huh-7; in short: as §1
[12] = system: Hepatitis C virus; test: Ratio of EC50 for wild-type Hepatitis C virus isolate Con1 to EC50 for Hepatitis C virus isolate Con1 transfected with NS5B polymerase of HCV genotype 4a in human Huh7.5 cells by hRLuc reporter gene assay; format: functional, Hepacivirus hominis, Huh-7; in short: as §1
[13] = system: Hepatitis C virus; test: Ratio of EC50 for wild-type Hepatitis C virus isolate Con1 to EC50 for Hepatitis C virus isolate Con1 transfected with NS5B polymerase of HCV genotype 5a in human Huh7.5 cells by hRLuc reporter gene assay; format: functional, Hepacivirus hominis, Huh-7; in short: as §1
[14] = system: Hepatitis C virus; test: Ratio of EC50 for wild-type Hepatitis C virus isolate Con1 to EC50 for Hepatitis C virus isolate Con1 with NS5B polymerase L419I mutant in human Huh7.5 cells by hRLuc reporter gene assay; format: functional, Hepacivirus hominis, Huh-7
In short: (§2)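 Transient assay: Huh7.5 cells electroporated with 10 μg in vitro replicon transcript at 220 V, seeded at 6 × 10^4 cells/well, and given 4 h recovery. Half-log serial compound dilutions with solvent controls were then added for 3 days at 37°C, and hRLuc luciferase was read. EC50 was taken as 50% of compound-free signal by nonlinear regression, as mean ± SD of 2–3 independent experiments. Fold change is relative to wild-type Con-1.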

[15] = system: Hepatitis C virus; test: Ratio of EC50 for wild-type Hepatitis C virus isolate Con1 to EC50 for Hepatitis C virus isolate Con1 with NS5B polymerase I482L mutant in human Huh7.5 cells by hRLuc reporter gene assay; format: functional, Hepacivirus hominis, Huh-7; in short: as §2
[16] = system: Hepatitis C virus; test: Ratio of EC50 for wild-type Hepatitis C virus isolate Con1 to EC50 for Hepatitis C virus isolate Con1 with NS5B polymerase L419I and I482L mutant in human Huh7.5 cells by hRLuc reporter gene assay; format: functional, Hepacivirus hominis, Huh-7; in short: as §2

Row | Structure (SMILES) | EC50 [1] [nM] | EC50 [2] [nM] | EC50 [3] [nM] | EC50 [4] [nM] | EC50 [5] [nM] | EC50 [6] [nM] | EC50 [7] [nM] | fold change (FC) [8] | fold change (FC) [9] | fold change (FC) [10] | fold change (FC) [11] | fold change (FC) [12] | fold change (FC) [13] | fold change (FC) [14] | fold change (FC) [15] | fold change (FC) [16]
1 | COc1ccc2c(O[C@@H]3C[C@H]4C(=O)N[C@@]5(C(=O)O)C[C@@H]5/C=C\CCCCC[C@H](NC(=O)OC(C)(C)C)C(=O)N4C3)cc(-c3ccccn3)nc2c1 [listing 1 of 2 here] | 6.6 | 20 | 740 | 26 | 22 | 53 | 23 |  |  |  |  |  |  |  |  | 
2 | COc1ccc2c(O[C@@H]3C[C@H]4C(=O)N[C@@]5(C(=O)O)C[C@@H]5/C=C\CCCCC[C@H](NC(=O)OC(C)(C)C)C(=O)N4C3)cc(-c3ccccn3)nc2c1 [listing 2 of 2 here] |  |  |  |  |  |  |  | 3 | 112 | 4 | 3 | 8 | 3 |  |  | 
3 | CC(C)C#Cc1cc(N(C(=O)[C@H]2CC[C@H](C)CC2)C(C)C)c(C(=O)O)s1 | 25 | 20 | 6100 | > 32000 | > 32000 | 2200 | 200 | 1 | 244 | >1280 | >1280 | 88 | 8 | 326 | 201 | 2238
4 | O=C(O)c1ccc2c(c1)nc(-c1ccc(OCc3cc(C(=O)N4CCC(O)CC4)ccc3-c3ccc(Cl)cc3)cc1F)n2C1CCCCC1 | 900 | 490 | 6900 | 30000 | 210 | 1500 | 160 | 1 | 8 | 33 | 0.2 | 2 | 0.2 | 4 | 3 | 8
5 | NC(=O)COc1ccc2c(c1)S(=O)(=O)N=C(c1c(O)c3ccccc3n(NC3CCC3)c1=O)N2 | 33 | 140 | > 32000 | > 32000 | > 32000 | 25000 | 5000 | 4 | >970 | >970 | >970 | 758 | 152 | 0.2 | 0.5 | 0.2
6 | C[C@@]1(O)[C@H](O)[C@@H](CO)O[C@H]1n1ccc(N)nc1=O |  |  |  |  |  |  |  | 1 | 1 | 0.4 | 0.2 | 2 | 0.5 | 1 | 1 | 2
7 | CNC(=O)c1c(-c2ccc(F)cc2)oc2cc(N(CCO)S(C)(=O)=O)c(C3CC3)cc12 [NESBUVIR] | 42 | 38 | 130 | 55 | 51 | 69 | 3.2 | 1 | 3 | 1 | 1 | 2 | 0.1 | 2 | 1 | 3

Source: ChEMBL document CHEMBL1629557, “Development of intergenotypic chimeric replicons to determine the broad-spectrum antiviral activities of hepatitis C virus polymerase inhibitors” (Antimicrob Agents Chemother, 2008)
